Laboratory results from ChEMBL document CHEMBL1122232, “Quantitative structure-inotropy relationship applied to substituted grayanotoxins” (J Med Chem, 1983).

Key:
Cavia porcellus = organism: Cavia porcellus; assay: Positive inotropic effect was determined by measuring force of contraction of papillary muscle in guinea pig at a driving rate of 1.0 Hz; format: functional, Muscle tissue
Method in brief: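 Isolated guinea pig papillary muscle paced at 1.0 Hz in Krebs-Henseleit solution (Ca2+ 3.2 mM, 30 °C). Compounds added cumulatively to the bath every 20 min. Contraction force recorded on oscillographic paper. pD2 = molar concentration giving 50% of maximum positive inotropic effect, read from concentration-response curves in five to six muscles; mean reported.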

[1] = Lethal dose in guinea pig; format: toxicity, organism-based, Cavia porcellus; conditions: in vivo
Method in brief: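 Male Hartley guinea pigs of about 350 g. LD50 determined by the up-and-down method.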

CCCCCC(=O)O[C@@H]1C2CCC3[C@@](C)(O)C4CC(O)C(C)(C)C4(O)C(O)C[C@]31C[C@@]2(C)O (stereo not given in full)
pD2 (Cavia porcellus): 5.75 | LD50 [1]: 0.34 mg/kg

CCCCC(=O)O[C@@H]1C2CCC3[C@@](C)(O)C4CC(O)C(C)(C)C4(O)C(O)C[C@]31C[C@@]2(C)O (stereo not given in full)
pD2 (Cavia porcellus): 6.41 | LD50 [1]: 0.17 mg/kg

CC(=O)O[C@@H]1C2CCC3[C@@](C)(O)C4CC(O)C(C)(C)C4(O)C(O)C[C@]31C[C@@]2(C)O (stereo not given in full)
pD2 (Cavia porcellus): 6.31 | LD50 [1]: 1.3 mg/kg

CCC(=O)O[C@@H]1C2CCC3[C@@](C)(O)C4CC(O)C(C)(C)C4(O)C(O)C[C@]31C[C@@]2(C)O (stereo not given in full)
pD2 (Cavia porcellus): 6.67 | LD50 [1]: 0.044 mg/kg

CC(C)(C)C(=O)O[C@@H]1C2CCC3[C@@](C)(O)C4CC(O)C(C)(C)C4(O)C(O)C[C@]31C[C@@]2(C)O (stereo not given in full)
pD2 (Cavia porcellus): 5.78 | LD50 [1]: 0.36 mg/kg

CC1(C)C(O)CC2C1(O)C(O)C[C@]13C[C@@](C)(O)C(CCC1[C@@]2(C)O)[C@H]3OC(=O)CCCl (stereo not given in full)
pD2 (Cavia porcellus): 6.96 | LD50 [1]: 0.17 mg/kg

CC1(C)[C@@H](O)C[C@@H]2[C@]1(O)[C@H](O)C[C@]13C[C@@](C)(O)[C@H](CCC1[C@@]2(C)O)[C@H]3O[C@H]1O[C@@H](CO)[C@H](O)[C@@H](O)[C@@H]1O (stereo not given in full)
pD2 (Cavia porcellus): <4 | LD50 [1]: < 6 mg/kg

CC1(C)C(O)CC2C1(O)C(O)C[C@]13C[C@@](C)(O)C(CCC1[C@@]2(C)O)[C@H]3OC(=O)C1CCCCC1 (stereo not given in full)
pD2 (Cavia porcellus): 6.17 | LD50 [1]: 0.31 mg/kg

CC1(C)C(O)CC2C1(O)C(O)C[C@]13C[C@@](C)(O)C(CCC1[C@@]2(C)O)[C@H]3O (stereo not given in full)
pD2 (Cavia porcellus): 6.15 | LD50 [1]: 0.45 mg/kg

CCCCCCC(=O)O[C@@H]1C2CCC3[C@@](C)(O)C4CC(O)C(C)(C)C4(O)C(O)C[C@]31C[C@@]2(C)O (stereo not given in full)
pD2 (Cavia porcellus): 5.32

CCCC(=O)O[C@@H]1C2CCC3[C@@](C)(O)C4CC(O)C(C)(C)C4(O)C(O)C[C@]31C[C@@]2(C)O (stereo not given in full)
pD2 (Cavia porcellus): 6.81 | LD50 [1]: 0.12 mg/kg

CC1(C)C(O)CC2C1(O)C(O)C[C@]13C[C@@](C)(O)C(CCC1[C@@]2(C)O)[C@H]3OC(=O)c1ccccc1 (stereo not given in full)
pD2 (Cavia porcellus): 5.79 | LD50 [1]: 1.35 mg/kg

CC(O)C(=O)O[C@@H]1C2CCC3[C@@](C)(O)C4CC(O)C(C)(C)C4(O)C(O)C[C@]31C[C@@]2(C)O (stereo not given in full)
pD2 (Cavia porcellus): 6.54 | LD50 [1]: 0.08 mg/kg
